Data reported in ChEMBL document CHEMBL1629528 (J Med Chem, 2010).
The source made the active and inactive calls. The calls are words filed in the database; no cut-off is given here.

How the values were obtained:
[1] = target: T1, 5-hydroxytryptamine receptor 1D (Homo sapiens, UniProt P28221); assay: Inverse agonist activity at human recombinant 5-HT1D receptor expressed in CHO cells by [S35]GTPgammaS binding assay; type: functional, cell-based
Summary of the method: (§1)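 [35S]-GTPγS binding in membranes from 10^6 cells (HEK293 for 5-HT1A; CHO for 5-HT1B, 5-HT1D), preincubated 30 min at 30 °C with compound in 20 mM HEPES pH 7.4, 3 mM MgCl2, 100 mM NaCl, 10 μM GDP, 0.2 mM ascorbate. 100 pM [35S]-GTPγS added, 30 min more at 30 °C; nonspecific with 20 μM GTPγS; filtration and scintillation counting.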

[2] = target: 5-hydroxytryptamine receptor 6 (Homo sapiens, UniProt P50406); assay: Binding affinity to human recombinant 5-HT6 receptor by radioligand displacement assay
D(3) dopamine receptor = D(3) dopamine receptor (Homo sapiens, UniProt P35462); assay: Binding affinity to human recombinant dopamine D3 receptor by radioligand displacement assay
[3] = target: Sodium-dependent serotonin transporter (Rattus norvegicus, UniProt P31652); assay: Inhibition of [3H]5-HT uptake at SERT in rat cortical synaptosomes; type: subcellular, Brain
[4] = target: 5-hydroxytryptamine receptor 2B (Homo sapiens, UniProt P41595); assay: Binding affinity to human recombinant 5-HT2B receptor by radioligand displacement assay
D(2) dopamine receptor = D(2) dopamine receptor (Homo sapiens, UniProt P14416); assay: Binding affinity to human recombinant dopamine D2 receptor by radioligand displacement assay
[5] = target: T2, 5-hydroxytryptamine receptor 1A (Homo sapiens) (UniProt P08908); assay: Intrinsic activity at human recombinant 5-HT1A receptor expressed in HEK293 cells by [S35]GTPgammaS binding assay relative to 5-HT; type: functional, cell-based; summary of the method: as §1
T2 sequence (whole entry): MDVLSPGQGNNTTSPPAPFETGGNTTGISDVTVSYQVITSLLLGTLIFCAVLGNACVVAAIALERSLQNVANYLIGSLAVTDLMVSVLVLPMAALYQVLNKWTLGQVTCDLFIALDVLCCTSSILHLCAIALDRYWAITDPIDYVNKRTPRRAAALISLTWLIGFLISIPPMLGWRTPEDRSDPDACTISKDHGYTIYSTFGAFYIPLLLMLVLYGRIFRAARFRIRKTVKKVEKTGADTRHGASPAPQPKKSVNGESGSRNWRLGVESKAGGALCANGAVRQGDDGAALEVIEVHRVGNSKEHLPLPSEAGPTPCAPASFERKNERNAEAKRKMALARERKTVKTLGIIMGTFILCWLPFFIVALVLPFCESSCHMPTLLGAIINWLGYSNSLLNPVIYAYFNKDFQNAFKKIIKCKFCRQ

[6] = target: T3, 5-hydroxytryptamine receptor 2C (Homo sapiens, UniProt P28335); assay: Binding affinity to human recombinant 5-HT2C receptor by radioligand displacement assay
T3 sequence (P28335 whole entry): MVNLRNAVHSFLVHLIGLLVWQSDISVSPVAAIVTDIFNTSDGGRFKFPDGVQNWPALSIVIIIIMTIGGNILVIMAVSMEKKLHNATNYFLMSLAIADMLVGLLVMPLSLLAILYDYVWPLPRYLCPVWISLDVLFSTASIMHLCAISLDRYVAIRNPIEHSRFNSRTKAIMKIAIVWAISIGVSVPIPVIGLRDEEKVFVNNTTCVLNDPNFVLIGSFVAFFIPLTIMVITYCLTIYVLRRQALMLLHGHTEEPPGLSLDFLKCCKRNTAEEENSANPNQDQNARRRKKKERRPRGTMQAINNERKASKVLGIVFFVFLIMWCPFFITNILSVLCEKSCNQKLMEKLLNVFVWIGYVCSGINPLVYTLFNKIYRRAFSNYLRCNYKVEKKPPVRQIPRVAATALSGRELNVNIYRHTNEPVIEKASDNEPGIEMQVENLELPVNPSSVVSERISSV

[7] = target: 5-hydroxytryptamine receptor 7 (Homo sapiens, UniProt P34969); assay: Binding affinity to human recombinant 5-HT7 receptor by radioligand displacement assay
[8] = target: T1, 5-hydroxytryptamine receptor 1D; assay: Displacement of [3H]5-HT from human recombinant 5-HT1D receptor expressed in CHO cells; type: cell-based
[9] = target: 5-hydroxytryptamine receptor 2A (Homo sapiens, UniProt P28223); assay: Binding affinity to human recombinant 5-HT2A receptor by radioligand displacement assay
[10] = target: T4, 5-hydroxytryptamine receptor 1B (Homo sapiens, UniProt P28222); assay: Intrinsic activity at human recombinant 5-HT1B receptor expressed in CHO cells by [S35]GTPgammaS binding assay relative to 5-HT; type: functional, cell-based; summary of the method: as §1
[11] = target: Voltage-gated inwardly rectifying potassium channel KCNH2 (Homo sapiens, UniProt Q12809); assay: Displacement of [3H]dofetilide from human ERG by SPA
Rattus norvegicus = assay: Inhibition of 8-OH-DPAT-induced hyperlocomotory activity in Sprague-Dawley rat administered orally 60 mins before 8-OH-DPATchallenge; type: functional
Summary of the method: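 Male Sprague-Dawley rats (250–350 g) dosed orally (5 mL/kg) at 0.03, 0.1 or 0.3 mg/kg or vehicle, 60 min before sc 8-OH-DPAT 0.2 mg/kg (2 mL/kg). Total distance travelled recorded by infrared sensors over 30 min immediately after; 8–9 rats per group.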

[12] = target: T1, 5-hydroxytryptamine receptor 1D; assay: Intrinsic activity at human recombinant 5-HT1D receptor expressed in CHO cells by [S35]GTPgammaS binding assay relative to 5-HT; type: functional, cell-based; summary of the method: as §1
[13] = Clearance in Sprague-Dawley rat at 0.5 mg/kg, iv after 24 hrs; type: ADME, organism-based; set-up: dose 0.5 mg/kg, route intravenous; conditions: in vivo
Summary of the method: (§2)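 Male Sprague-Dawley rats given 0.5 mg/kg iv (2 mL/kg, 2.5% DMSO in glucosate solution), n=3, cassette dosing; blood collected at intervals up to 24 h, protein precipitation and LC-MS/MS quantification.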

[14] = Half life in Sprague-Dawley rat at 0.5 mg/kg, iv after 24 hrs; type: ADME, organism-based; set-up: dose 0.5 mg/kg, route intravenous; conditions: in vivo; summary of the method: as §2
[15] = Solubility of the compound in simulated gastric fluid at pH 1.2 at 25 degC; type: physicochemical
[16] = AUC (0 to infinity) in Sprague-Dawley rat at 1 mg/kg, po after 24 hrs; type: ADME, organism-based; set-up: time infinity, dose 1 mg/kg, route oral; conditions: plasma
Summary of the method: (§3)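 Male Sprague-Dawley rats dosed po at 1 mg/kg (10 mL/kg, 1% DMSO in aqueous 0.5% methocel), n=3, as a cassette with other compounds; blood sampled at intervals up to 24 h and analysed by protein precipitation then LC-MS/MS.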

[17] = Oral bioavailability in Sprague-Dawley rat at 1 mg/kg, po after 24 hrs; type: ADME, organism-based; conditions: in vivo; summary of the method: as §3
[18] = Cmax in Sprague-Dawley rat at 1 mg/kg, po after 24 hrs; type: ADME, organism-based; set-up: dose 1 mg/kg, route oral; conditions: in vivo; summary of the method: as §3
[19] = Solubility of the compound in water; type: physicochemical
Summary of the method: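 Measured on the dihydrochloride salt form, dissolved in water.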

[20] = Solubility of the compound in fed state simulated intestinal fluid at pH 5.5 at 25 degC; type: physicochemical
Summary of the method: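 Solubility determined at 25 °C in fed state simulated intestinal fluid at pH 5.5.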

[21] = Ratio of drug level in brain to blood in Sprague-Dawley rat after 1 hr; type: ADME, tissue-based; conditions: read-out: BBR
Summary of the method: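 Male Sprague-Dawley rats dosed iv at 0.5 mg/kg (2.5% DMSO in glucosate), n=3, as a cassette. At 1 h, CO2 anaesthesia, blood taken by heart puncture and brain removed. Both matrices analysed by protein precipitation and LC-MS/MS.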

[22] = target: T4, 5-hydroxytryptamine receptor 1B; assay: Displacement of [3H]5-HT from human recombinant 5-HT1B receptor expressed in CHO cells; type: cell-based
[23] = target: T5, 5-hydroxytryptamine receptor 1A (Homo sapiens, UniProt P08908); assay: Displacement of [3H]WAY100635 from human recombinant 5-HT1A receptor expressed in CHO cells; type: cell-based
T5 sequence (P08908 whole entry): T2 sequence (whole entry)

[24] = target: T4, 5-hydroxytryptamine receptor 1B; assay: Inverse agonist activity at human recombinant 5-HT1B receptor expressed in CHO cells by [S35]GTPgammaS binding assay; type: functional, cell-based; summary of the method: as §1

T4 sequence (P28222 whole entry): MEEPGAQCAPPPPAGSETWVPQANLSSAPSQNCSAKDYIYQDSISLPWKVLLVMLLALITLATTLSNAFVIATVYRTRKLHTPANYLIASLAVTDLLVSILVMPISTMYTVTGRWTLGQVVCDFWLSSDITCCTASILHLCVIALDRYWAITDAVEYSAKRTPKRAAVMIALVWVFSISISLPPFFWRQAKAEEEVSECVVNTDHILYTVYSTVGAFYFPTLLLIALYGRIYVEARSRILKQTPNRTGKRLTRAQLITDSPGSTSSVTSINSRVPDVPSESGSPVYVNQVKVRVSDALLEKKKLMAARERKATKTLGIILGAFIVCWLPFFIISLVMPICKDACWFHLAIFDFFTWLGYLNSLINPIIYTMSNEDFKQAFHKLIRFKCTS
T1 sequence (P28221 whole entry): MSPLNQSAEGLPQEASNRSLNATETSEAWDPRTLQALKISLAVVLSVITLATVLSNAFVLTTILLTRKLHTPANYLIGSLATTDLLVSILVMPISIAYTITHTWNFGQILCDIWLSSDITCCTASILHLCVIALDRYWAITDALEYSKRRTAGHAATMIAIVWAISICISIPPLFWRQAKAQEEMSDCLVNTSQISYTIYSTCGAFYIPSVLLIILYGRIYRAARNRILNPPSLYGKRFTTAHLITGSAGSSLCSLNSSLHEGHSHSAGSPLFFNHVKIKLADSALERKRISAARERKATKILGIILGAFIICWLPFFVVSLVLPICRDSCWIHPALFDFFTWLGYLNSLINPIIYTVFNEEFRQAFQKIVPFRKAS
D(3) dopamine receptor, sequence (P35462 whole entry): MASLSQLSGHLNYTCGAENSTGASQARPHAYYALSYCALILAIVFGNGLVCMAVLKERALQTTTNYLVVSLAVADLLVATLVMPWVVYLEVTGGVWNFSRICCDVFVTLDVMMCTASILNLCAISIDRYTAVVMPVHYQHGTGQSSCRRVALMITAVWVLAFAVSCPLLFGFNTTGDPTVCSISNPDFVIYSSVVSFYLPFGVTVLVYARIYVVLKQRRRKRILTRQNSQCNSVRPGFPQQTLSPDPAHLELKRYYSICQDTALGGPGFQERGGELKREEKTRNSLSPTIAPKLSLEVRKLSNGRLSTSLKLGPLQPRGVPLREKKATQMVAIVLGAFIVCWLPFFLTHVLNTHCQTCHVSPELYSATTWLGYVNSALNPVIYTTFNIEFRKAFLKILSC
5-hydroxytryptamine receptor 6, sequence (P50406 whole entry): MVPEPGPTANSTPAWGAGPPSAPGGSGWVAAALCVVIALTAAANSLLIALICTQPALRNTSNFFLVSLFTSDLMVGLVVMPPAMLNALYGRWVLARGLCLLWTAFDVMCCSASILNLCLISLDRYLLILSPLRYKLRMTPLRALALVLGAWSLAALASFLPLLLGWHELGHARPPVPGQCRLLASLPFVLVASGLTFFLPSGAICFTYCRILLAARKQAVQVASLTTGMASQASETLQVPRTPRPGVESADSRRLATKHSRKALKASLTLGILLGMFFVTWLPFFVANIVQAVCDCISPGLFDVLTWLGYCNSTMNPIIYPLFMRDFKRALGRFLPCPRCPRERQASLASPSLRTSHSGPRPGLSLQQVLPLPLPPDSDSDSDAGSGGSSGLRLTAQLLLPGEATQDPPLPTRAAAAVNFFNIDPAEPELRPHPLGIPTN
D(2) dopamine receptor, sequence (P14416 whole entry): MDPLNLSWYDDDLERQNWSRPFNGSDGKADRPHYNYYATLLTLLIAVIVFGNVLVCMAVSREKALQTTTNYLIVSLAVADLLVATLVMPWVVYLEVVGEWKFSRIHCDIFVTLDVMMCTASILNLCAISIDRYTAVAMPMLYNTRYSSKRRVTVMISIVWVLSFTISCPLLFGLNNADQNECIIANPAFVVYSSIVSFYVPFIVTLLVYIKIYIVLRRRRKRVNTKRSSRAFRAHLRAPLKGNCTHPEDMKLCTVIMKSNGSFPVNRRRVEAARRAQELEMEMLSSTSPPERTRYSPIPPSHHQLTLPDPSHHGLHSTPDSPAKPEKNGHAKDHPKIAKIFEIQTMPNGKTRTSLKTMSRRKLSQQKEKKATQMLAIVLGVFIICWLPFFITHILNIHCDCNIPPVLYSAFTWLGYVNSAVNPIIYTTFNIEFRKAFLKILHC
5-hydroxytryptamine receptor 2B, sequence (P41595 whole entry): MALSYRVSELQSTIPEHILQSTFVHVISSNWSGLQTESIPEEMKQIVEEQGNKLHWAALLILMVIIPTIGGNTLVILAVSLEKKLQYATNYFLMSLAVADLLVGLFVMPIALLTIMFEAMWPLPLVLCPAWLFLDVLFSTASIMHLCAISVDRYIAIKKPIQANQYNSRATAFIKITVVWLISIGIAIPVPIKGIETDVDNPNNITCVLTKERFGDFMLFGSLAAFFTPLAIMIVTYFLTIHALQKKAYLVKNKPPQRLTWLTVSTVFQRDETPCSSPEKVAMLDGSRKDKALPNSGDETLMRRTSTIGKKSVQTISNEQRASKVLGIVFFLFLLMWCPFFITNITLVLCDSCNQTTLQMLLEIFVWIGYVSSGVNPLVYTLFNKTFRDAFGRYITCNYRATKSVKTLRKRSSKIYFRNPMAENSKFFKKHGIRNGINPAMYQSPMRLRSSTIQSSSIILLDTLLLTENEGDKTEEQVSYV
Voltage-gated inwardly rectifying potassium channel KCNH2, sequence (Q12809 whole entry): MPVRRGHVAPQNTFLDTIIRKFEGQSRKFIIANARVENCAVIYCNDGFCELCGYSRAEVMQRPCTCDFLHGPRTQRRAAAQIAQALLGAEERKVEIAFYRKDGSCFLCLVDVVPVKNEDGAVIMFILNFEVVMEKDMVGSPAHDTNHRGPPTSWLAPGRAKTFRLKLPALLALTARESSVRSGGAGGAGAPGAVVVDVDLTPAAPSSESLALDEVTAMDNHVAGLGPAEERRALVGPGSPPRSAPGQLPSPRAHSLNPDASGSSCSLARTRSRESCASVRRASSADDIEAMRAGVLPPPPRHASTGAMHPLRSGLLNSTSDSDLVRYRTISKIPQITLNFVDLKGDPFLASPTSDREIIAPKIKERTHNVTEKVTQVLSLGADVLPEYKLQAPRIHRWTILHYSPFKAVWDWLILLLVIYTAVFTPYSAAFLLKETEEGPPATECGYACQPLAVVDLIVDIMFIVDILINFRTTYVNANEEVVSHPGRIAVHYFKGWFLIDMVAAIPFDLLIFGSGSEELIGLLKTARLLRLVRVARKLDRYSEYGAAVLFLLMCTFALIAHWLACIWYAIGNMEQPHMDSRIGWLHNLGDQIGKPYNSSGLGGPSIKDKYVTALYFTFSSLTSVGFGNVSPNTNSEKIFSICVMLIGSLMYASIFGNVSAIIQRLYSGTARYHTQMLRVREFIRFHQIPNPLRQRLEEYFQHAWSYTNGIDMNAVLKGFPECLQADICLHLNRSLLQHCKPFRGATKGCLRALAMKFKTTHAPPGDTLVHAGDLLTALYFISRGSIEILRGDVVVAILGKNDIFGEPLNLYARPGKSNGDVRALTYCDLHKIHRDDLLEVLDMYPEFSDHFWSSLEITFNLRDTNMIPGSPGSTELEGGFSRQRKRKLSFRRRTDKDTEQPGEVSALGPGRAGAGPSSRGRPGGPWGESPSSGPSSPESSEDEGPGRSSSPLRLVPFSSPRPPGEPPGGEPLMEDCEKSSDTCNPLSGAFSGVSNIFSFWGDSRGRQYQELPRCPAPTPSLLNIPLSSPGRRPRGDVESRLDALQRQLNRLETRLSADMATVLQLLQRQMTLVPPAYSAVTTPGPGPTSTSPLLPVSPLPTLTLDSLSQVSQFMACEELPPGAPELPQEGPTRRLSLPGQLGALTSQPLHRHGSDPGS
5-hydroxytryptamine receptor 7, sequence (P34969 whole entry): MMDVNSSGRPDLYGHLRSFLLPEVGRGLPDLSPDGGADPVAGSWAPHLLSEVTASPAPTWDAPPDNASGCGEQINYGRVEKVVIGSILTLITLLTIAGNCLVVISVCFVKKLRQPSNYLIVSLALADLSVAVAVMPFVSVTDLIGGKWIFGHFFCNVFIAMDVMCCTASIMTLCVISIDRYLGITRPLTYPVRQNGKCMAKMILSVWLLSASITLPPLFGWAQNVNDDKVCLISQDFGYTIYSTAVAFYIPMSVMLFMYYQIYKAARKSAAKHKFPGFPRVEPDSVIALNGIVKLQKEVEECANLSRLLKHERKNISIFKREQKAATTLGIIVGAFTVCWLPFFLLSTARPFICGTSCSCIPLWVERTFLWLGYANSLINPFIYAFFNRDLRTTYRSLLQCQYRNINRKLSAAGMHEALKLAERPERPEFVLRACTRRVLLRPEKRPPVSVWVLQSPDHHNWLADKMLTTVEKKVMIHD
Sodium-dependent serotonin transporter, sequence (P31652 whole entry): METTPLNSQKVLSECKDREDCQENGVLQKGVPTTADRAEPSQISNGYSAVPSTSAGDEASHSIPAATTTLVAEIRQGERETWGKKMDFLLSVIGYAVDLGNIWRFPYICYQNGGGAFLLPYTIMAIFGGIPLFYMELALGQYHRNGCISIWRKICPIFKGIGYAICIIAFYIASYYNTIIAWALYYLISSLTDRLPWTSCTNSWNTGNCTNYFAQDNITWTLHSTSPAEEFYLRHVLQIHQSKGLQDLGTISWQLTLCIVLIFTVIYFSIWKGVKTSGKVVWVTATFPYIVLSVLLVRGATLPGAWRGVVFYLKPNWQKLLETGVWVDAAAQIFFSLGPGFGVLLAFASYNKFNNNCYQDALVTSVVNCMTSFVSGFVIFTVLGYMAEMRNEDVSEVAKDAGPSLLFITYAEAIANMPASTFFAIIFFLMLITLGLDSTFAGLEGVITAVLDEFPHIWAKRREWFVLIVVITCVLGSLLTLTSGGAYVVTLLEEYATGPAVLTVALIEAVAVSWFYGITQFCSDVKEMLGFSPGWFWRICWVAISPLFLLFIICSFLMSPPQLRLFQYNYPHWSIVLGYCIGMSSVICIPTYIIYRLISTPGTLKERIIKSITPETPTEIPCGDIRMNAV

SMILES | Activity [1] | Ki [2] | Ki (D(3) dopamine receptor) | Ki [3] | Ki [4] | Ki (D(2) dopamine receptor) | Intrinsic activity [5] | Ki [6] | Ki [7] | Ki [8] | Ki [9] | Intrinsic activity [10] | Ki [11] | inhibition (Rattus norvegicus) | also measured
Cc1ccc2c(N3CCN(CCc4cccc(N5CCOC5=O)c4)CC3)cccc2n1 | Active | 3160 nM | 200 nM | 501 nM | 1260 nM | 794 nM | 0 | > 5010 nM | 501 nM | 0.158 nM | 794 nM | 0 | 2000 nM | – | –
Cc1ccc2c(N3CCN(CCc4cccc(N5CCNC5=O)c4)CC3)cccc2n1 | – | – | – | – | – | – | 0 | – | – | – | – | 0 | – | Dose-dependent effect | Intrinsic activity [12]: 0
CC(=O)Nc1cccc(CCN2CCN(c3cccc4nc(C)ccc34)CC2)c1.Cl.Cl | – | – | – | – | – | – | – | – | – | – | – | – | – | – | clearance [13]: 10 mL/min/kg; half-life [14]: 4.6 h; solubility [15]: > 10000 µg/mL; AUC(0-inf) [16]: 893 ng·h/mL; bioavailability [17]: 51%; Cmax [18]: 98 ng/mL; solubility [19]: > 10000 µg/mL; solubility [20]: 5000 µg/mL; ED50 (Rattus norvegicus; po): 0.09 mg/kg; Kp at 1 h [21]: 0.7

Further lines, with some results ahead:

Activity [1] | Ki [2] | Ki (D(3) dopamine receptor) | Ki [3] | Ki [4] | Ki (D(2) dopamine receptor) | Intrinsic activity [5] | Ki [6] | Ki [7] | Ki [8] | Ki [9] | Intrinsic activity [10] | SMILES | Ki [11] | inhibition (Rattus norvegicus) | also measured
Active | – | – | – | – | – | 0 | – | – | – | – | 0 | CC(=O)Nc1cccc(CCN2CCN(c3cccc4nc(C)ccc34)CC2)c1 | – | Dose-dependent effect | –
Active | > 6310 nM | 126 nM | 501 nM | 398 nM | 316 nM | 0 | 794 nM | 39.8 nM | 0.158 nM | 316 nM | – | CCNC(=O)Nc1cccc(CCN2CCN(c3cccc4nc(C)ccc34)CC2)c1 | 631 nM | – | Ki [22]: 1.26 nM; Ki [23]: 2 nM; Activity [24]: Active
